PKD1 inh: inhibitors of human PKD1 kinase; Q15139; PKD1 kinase fluorescence polarization assay; inhibition, % (no concentration beside the values); 200,000 tested, 0.056% active
GSH fluor: compound fluoresces at 488/530 nm on GSH beads; fluorescence (KMESF) at 10 µM; AID 1776; 190,000 tested, 0.25% active; GSH beads flow cytometry, compound fluorescence 488/530 nm; active compounds read high; in the data active = fluorescence above about 89;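 note: glutathione beads carrying GST-tagged Bcl family fusion proteins plus one bare bead set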
ABCB1 block: human ABCB1 inhibition, ABCG2 as counter-screen. P08183. AID 1326. CCRF-Adr cells, JC-1 efflux, flow cytometry. inhibition, % at 6.6 µM. 190,000 tested, 0.067% active; in the data active = inhibition above about 40%;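 note: higher value means more JC-1 retained so stronger ABCB1 efflux block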
ABCG2 block: human ABCG2 inhibition, ABCB1 as counter-screen | Q9UNQ0 | IgMXP3 cells, JC-1 efflux, flow cytometry | inhibition, % at 6.6 µM | 190,000 tested, 0.1% active;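 active = inhibition above 80%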
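material = IgMXP3 (ABCG2) plus far-red-tagged CCRF-Adr (ABCB1) cells | amount = 3 million cells/mL, equal mix of both lines | also added = JC-1 transporter substrate | dosing = one concentration, 6.6 µM final | schedule = 10 min at 25 °C | measured by = flow cytometric JC-1 green MFI at 530 nm | read-out basis = percent efflux inhibition, scaled nicardipine 100% to DMSO 0%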
Avidin bead fluor: compound fluoresces at 488/530 nm on avidin beads; compound fluorescence 488/530 nm, flow cytometry; active compounds read high; fluorescence (KMESF) at 10 µM; 220,000 tested, 0.38% active; in the data active = fluorescence above about 47
L major viab: inhibitors of Leishmania major promastigote growth; inhibition, % at 10 µM; AID 1063; Leishmania major promastigotes, resazurin fluorescence viability; 200,000 tested, 9% active;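 note: promastigotes grown with compound for 44 hours at 28 °C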
Hits are given with their value. Only a selection was taken, and hits are over-represented in it overall. Cut-off read from the data, not from the text of the source, unless noted: active = inhibition above about 50%; inactive = the rest.

COc1ccc(-c2csc(NC(=O)CSc3nc(C)nc4sc(C(=O)O)c(C)c34)n2)cc1 was read as Avidin bead fluor inactive.
For CC(=O)NCCCC(=O)NN1C(=S)N(Cc2ccccc2)C(=O)C1CC(=O)Nc1cccc(C)c1 (centres undefined) the results were PKD1 inh inactive, GSH fluor inactive, ABCB1 block inactive, ABCG2 block inactive, Avidin bead fluor inactive and L major viab inactive.
Screening O=C1NCN(c2ccccc2)C12CCN(CCCC(c1ccc(F)cc1)c1ccc(F)cc1)CC2 returned PKD1 inh inactive, GSH fluor inactive, ABCB1 block inactive, ABCG2 block inactive, Avidin bead fluor inactive and L major viab 101.
Screening C=CCc1cc(/C=N\NC(=O)CSc2nnc(CCCc3ccc(OC)c(C)c3)o2)cc(OC)c1O returned PKD1 inh inactive, GSH fluor inactive, ABCB1 block inactive, ABCG2 block inactive, Avidin bead fluor inactive and L major viab inactive.
For Cc1cc2oc(=O)cc(CN3CCN(S(=O)(=O)/C=C/c4ccccc4)CC3)c2cc1C the results were PKD1 inh inactive, GSH fluor inactive, ABCB1 block inactive, ABCG2 block inactive, Avidin bead fluor inactive and L major viab 96.
Screening Cc1c(Cl)cccc1NC(=O)Nc1ccccc1C(N)=O returned PKD1 inh inactive, GSH fluor inactive, ABCB1 block inactive, ABCG2 block inactive, Avidin bead fluor inactive and L major viab inactive.
Screening c1ccc2c(N3CCCC3)nc(-c3ccncc3)nc2c1 returned PKD1 inh inactive, GSH fluor inactive, ABCB1 block inactive, ABCG2 block inactive, Avidin bead fluor inactive and L major viab inactive.
COc1ccc(O)c(C(=O)CC(=O)c2ccc(F)cc2)c1 was read as PKD1 inh inactive, GSH fluor inactive, ABCB1 block inactive, ABCG2 block inactive, Avidin bead fluor inactive and L major viab 52.5.
Screening CC1=NN(c2ccc(N)cc2)C(=O)C1 returned PKD1 inh inactive, GSH fluor 223, ABCB1 block inactive, ABCG2 block inactive, Avidin bead fluor inactive and L major viab inactive.
For COc1ccc(CCNC(=O)C2CCN(S(=O)(=O)c3c(C)noc3C)CC2)cc1OC the results were PKD1 inh inactive, GSH fluor inactive, ABCB1 block inactive, ABCG2 block inactive, Avidin bead fluor inactive and L major viab 53.
For C=CCN(CC=C)CCOc1ccccc1 the results were PKD1 inh inactive, GSH fluor inactive, ABCB1 block inactive, ABCG2 block inactive, Avidin bead fluor inactive and L major viab 54.
Screening COc1ccc(C)cc1S(=O)(=O)Nc1cccc(Cl)c1 returned PKD1 inh inactive, GSH fluor inactive, ABCB1 block inactive, ABCG2 block inactive, Avidin bead fluor inactive and L major viab 99.
`C=CCc1c(C)nc(C)nc1N/N=C/c1ccc(F)cc1` gave PKD1 inh inactive, GSH fluor inactive, ABCB1 block inactive, ABCG2 block inactive, Avidin bead fluor inactive and L major viab inactive.
Screening O=C(Nc1ccccc1Oc1ccccc1)C1CCCC1 returned PKD1 inh inactive, GSH fluor inactive, ABCB1 block inactive, ABCG2 block inactive, Avidin bead fluor inactive and L major viab inactive.
`CCOc1ccc(C(C)(C)C)cc1S(=O)(=O)N1CC(C)OC(C)C1` (centres undefined) gave PKD1 inh inactive, GSH fluor inactive, ABCB1 block inactive, ABCG2 block inactive, Avidin bead fluor inactive and L major viab 64.
`Cc1cccc(-c2cc3nc4c(c(NCc5ccco5)n3n2)CCCC4)c1` gave PKD1 inh inactive, GSH fluor inactive, ABCB1 block inactive, ABCG2 block inactive, Avidin bead fluor inactive and L major viab 67.3.
For O=[N+]([O-])c1cc(C(F)(F)F)ccc1N1CCCNCC1 the results were PKD1 inh inactive, GSH fluor inactive, ABCB1 block inactive, ABCG2 block inactive, Avidin bead fluor inactive and L major viab 79.
For O=C(NCc1ccccn1)C(=O)C1C(=O)Nc2ccccc21 (centres undefined) the results were PKD1 inh inactive, GSH fluor inactive, ABCB1 block inactive, ABCG2 block inactive, Avidin bead fluor inactive and L major viab inactive.
Screening COc1ccc(NC(=S)N2CCCN(Cc3cccc(Cl)c3)C2)cc1 returned PKD1 inh inactive, GSH fluor inactive, ABCB1 block inactive, ABCG2 block inactive, Avidin bead fluor inactive and L major viab 94.

Source: PubChem BioAssay
